One test deals with HEK293. Nature of the test: Antiproliferative activity against human HEK293 cells after 2 days by MTT assay. It counts as cell-based. As to conditions: HEK293, 48 h. An outline of the steps: (§1)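 Cells (5×10^3 per well) in DMEM with 10% FBS, glucose, glutamine and antibiotics were exposed to serial dilutions (stocks in DMSO) for 2 days at 37 °C, 5% CO2. MTT was added for 3 h, formazan was dissolved in DMSO and absorbance read at 490 nm. Viability was taken as % of untreated cells. IC50 was read graphically from three independent experiments.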

Test [1] relates to HT-29. The test is described as follows: Antiproliferative activity against human HT-29 cells after 2 days by MTT assay. It counts as functional, cell-based. As to conditions: HT-29, 48 h. An outline of the steps:
as §1

The subject of test [2] is HT-29. The test is described as follows: Effect on c-MYC gene expression in human HT-29 cells assessed as c-MYC level at 1 nM after 48 hrs by RT-qPCR analysis. The format is functional. In outline:
(§2)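 HT-29 cells at 70–80% confluence were seeded at 1.5×10^5 per well and left 24 h, then treated 48 h, with DMSO as control. Total RNA was extracted and VEGF-A, c-Myc and hTERT were quantified by TaqMan qPCR, normalized to β-actin and to living cell number. Results are % expression versus control, at least three measurements.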
For orientation: Real-time PCR tracks product formation cycle by cycle.

In test [3] the test system is HT-29. The test is described as follows: Effect on hTERT gene expression in human HT-29 cells assessed as hTERT level at 1 nM after 48 hrs by RT-qPCR analysis. It counts as functional. An outline of the steps: as §2
Test [4] relates to HT-29. The test is described as follows: Effect on VEGF gene expression in human HT-29 cells assessed as VEGF level at 1 nM after 48 hrs by RT-qPCR analysis. The format is functional. An outline of the steps: as §2
The test system of test [5] is HT-29. The test is described as follows: Effect on VEGFR2 protein expression in human HT-29 cells assessed as VEGFR2 level at 1 nM after 48 hrs by ELISA. The format is functional. An outline of the steps: (§3)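 HT-29 cells (1.5×10^5 per well, 24 h pre-culture) were treated 48 h and washed in PBS. They were lysed in Tris pH 7.4 buffer with detergents, phosphatase inhibitors, PMSF and protease inhibitors. Lysates were adjusted to 200 µg/mL protein (Bradford) and total c-Myc or VEGFR-2 was measured by sandwich ELISA kit. Values are % of DMSO control, ≥3 measurements.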
(In general: An ELISA detects its analyte on a solid surface through an enzyme-linked reagent.)

In test [6] the test system is HT-29. Nature of the test: Induction of apoptosis in human HT-29 cells assessed as viable cells at 1 nM after 48 hrs by Annexin V-FITC staining-based flow cytometric analysis (reference value: 82 +/- 1%). Particulars: HT-29, 48 h, read-out: Activity. It counts as functional. A general note: A flow cytometer gives signals particle by particle.
Test [7] concerns HT-29. The test is described as follows: Effect on VEGF protein expression in human HT-29 cells assessed as secreted VEGF level in culture media at 1 nM after 48 hrs by ELISA.
Another test concerns MCF7. The test is described as follows: Antiproliferative activity against human MCF7 cells after 2 days by MTT assay. It counts as functional, cell-based. Particulars: MCF7, 48 h. An outline of the steps: as §1
Test [8] concerns HT-29. The test is described as follows: Effect on c-MYC protein expression in human HT-29 cells assessed as c-MYC level at 1 nM after 48 hrs by ELISA. It counts as functional. An outline of the steps:
as §3

The next test concerns HeLa. The test is described as follows: Antiproliferative activity against human HeLa cells after 2 days by MTT assay. The format is functional, cell-based. As to conditions: 48 h. In outline:
as §1

Test [9] concerns HT-29. Nature of the test: Induction of apoptosis in human HT-29 cells assessed as apoptotic cells at 1 nM after 48 hrs by Annexin V-FITC staining-based flow cytometric analysis (reference value: 13 +/- 3%). It counts as functional.
Test [10] has as its system HT-29. The test is described as follows: Induction of apoptosis in human HT-29 cells assessed as necrotic cells at 1 nM after 48 hrs by Annexin V-FITC staining-based flow cytometric analysis (reference value: 2 +/- 6%). It counts as functional.
Test [11] relates to HT-29. Nature of the test: Effect on VEGF gene expression in human HT-29 cells assessed as VEGF level at 20 nM after 48 hrs by RT-qPCR analysis. The format is functional. In outline:
as §2

The test system of test [12] is HT-29. The test is described as follows: Induction of apoptosis in human HT-29 cells assessed as apoptotic cells at 20 nM after 48 hrs by Annexin V-FITC staining-based flow cytometric analysis (reference value: 13 +/- 3%). It counts as functional.
Test [13] deals with HT-29. The test is described as follows: Effect on c-MYC protein expression in human HT-29 cells assessed as c-MYC level at 20 nM after 48 hrs by ELISA. The format is functional. In outline: as §3
Test [14] has as its system HT-29. The test is described as follows: Effect on VEGFR2 protein expression in human HT-29 cells assessed as VEGFR2 level at 20 nM after 48 hrs by ELISA. The format is functional. In outline: as §3
For test [15], the system named is HT-29. Nature of the test: Induction of apoptosis in human HT-29 cells assessed as necrotic cells at 20 nM after 48 hrs by Annexin V-FITC staining-based flow cytometric analysis (reference value: 2 +/- 6%). It counts as functional.
The test system of test [16] is HT-29. The test is described as follows: Effect on VEGF protein expression in human HT-29 cells assessed as secreted VEGF level in culture media at 20 nM after 48 hrs by ELISA.
The subject of test [17] is HT-29. Nature of the test: Effect on c-MYC gene expression in human HT-29 cells assessed as c-MYC level at 20 nM after 48 hrs by RT-qPCR analysis. The format is functional. An outline of the steps:
as §2

Test [18] deals with HT-29. The test is described as follows: Effect on hTERT gene expression in human HT-29 cells assessed as hTERT level at 20 nM after 48 hrs by RT-qPCR analysis. It counts as functional. In outline: as §2
For test [19], the system named is HT-29. Nature of the test: Induction of apoptosis in human HT-29 cells assessed as viable cells at 20 nM after 48 hrs by Annexin V-FITC staining-based flow cytometric analysis (reference value: 82 +/- 1%). The format is functional. As to conditions: HT-29, 48 h, read-out: Activity.
The test system of test [20] is HT-29. The test is described as follows: Effect on VEGF protein expression in human HT-29 cells assessed as secreted VEGF level in culture media at 25 uM after 48 hrs by ELISA.
In test [21] the test system is HT-29. Nature of the test: Effect on c-MYC protein expression in human HT-29 cells assessed as c-MYC level at 25 uM after 48 hrs by ELISA. It counts as functional. In outline:
as §3

The test system of test [22] is HT-29. Nature of the test: Effect on c-MYC gene expression in human HT-29 cells assessed as c-MYC level at 25 uM after 48 hrs by RT-qPCR analysis. It counts as functional. An outline of the steps:
as §2

The test system of test [23] is HT-29. The test is described as follows: Induction of apoptosis in human HT-29 cells assessed as viable cells at 25000 nM after 48 hrs by Annexin V-FITC staining-based flow cytometric analysis (reference value: 82 +/- 1%). It counts as functional. As to conditions: HT-29, 48 h, read-out: Activity.
Test [24] concerns HT-29. Nature of the test: Effect on hTERT gene expression in human HT-29 cells assessed as hTERT level at 25 uM after 48 hrs by RT-qPCR analysis. It counts as functional. An outline of the steps:
as §2

Test [25] relates to HT-29. The test is described as follows: Effect on VEGFR2 protein expression in human HT-29 cells assessed as VEGFR2 level at 25 uM after 48 hrs by ELISA. It counts as functional. An outline of the steps: as §3
Test [26] deals with HT-29. Nature of the test: Effect on VEGF gene expression in human HT-29 cells assessed as VEGF level at 25 uM after 48 hrs by RT-qPCR analysis. It counts as functional. An outline of the steps:
as §2

For test [27], the system named is HT-29. Nature of the test: Induction of apoptosis in human HT-29 cells assessed as necrotic cells at 25000 nM after 48 hrs by Annexin V-FITC staining-based flow cytometric analysis (reference value: 2 +/- 6%). It counts as functional.
For test [28], the system named is HT-29. The test is described as follows: Induction of apoptosis in human HT-29 cells assessed as apoptotic cells at 25000 nM after 48 hrs by Annexin V-FITC staining-based flow cytometric analysis (reference value: 13 +/- 3%). The format is functional.

The structures appear in SMILES notation. pIC50: −log10 of the molar value.

One may read the pIC50 as the IC50 on a negative log10 scale, so that one unit is a factor of ten. A high value points to a low IC50.

In the case of `COc1cc2c(c(OC)c1OC)-c1ccc(OC)c(=O)cc1[C@@H](NC(=O)Nc1ccc(-c3ccccc3)cc1)CC2`, the pIC50 with HEK293 was 8.77; with HT-29 [1], 8.92; with MCF7 it was 8.82; with HeLa, 7.92. In addition, the Activity with HT-29 [2] came out at 85%; in the test with HT-29 [3], 60%; in the test with HT-29 [4], 72%; with HT-29 [5], 74%; in the test on HT-29 [7], 72%; in the test with HT-29 [8], 119%. Also, the Activity in the test on HT-29 [9] worked out at 11%; with HT-29 [10] it was 3%. Besides, in the test with HT-29 [6], the viability at 0.001 µM stood at 86%.

With `COc1cc2c(c(OC)c1OC)-c1ccc(OC)c(=O)cc1[C@@H](NC(=O)Nc1ccccc1C(F)(F)F)CC2`, the negative-log IC50 (pIC50) in the test with HEK293 is 7.72; in the test with HT-29 [1], 7.82; with MCF7, 7.60; in the test with HeLa it was 7.74. The Activity in the test on HT-29 [11] is 101%; with HT-29 [12], 4%; with HT-29 [13], 99%; with HT-29 [14] it was 100%; in the test with HT-29 [15], 1%; in the test with HT-29 [16], 82%. Also, the Activity with HT-29 [17] and with HT-29 [18] was 107% throughout. Also, in the test with HT-29 [19], the viability at 0.02 µM was 96%.

In the case of `CCN(CC)CCNC(=O)c1c(C)[nH]c(/C=C2\C(=O)Nc3ccc(F)cc32)c1C` [SUNITINIB], the Activity in the test on HT-29 [20] worked out at 45%; with HT-29 [21] it was 100%; in the test on HT-29 [22] it was 47%; with HT-29 [24], 68%; in the test with HT-29 [25], 90%; with HT-29 [26], 46%. For the same compound, the results for the Activity in the test with HT-29 [27] and with HT-29 [28] were 3% and 22%, respectively. Besides, the viability at 25 µM in the test with HT-29 [23] amounted to 75%.

Values taken from ChEMBL document CHEMBL4229380, “Arylureas derived from colchicine: Enhancement of colchicine oncogene downregulation activity” (Eur J Med Chem, 2018).
